Data as given in ChEMBL document CHEMBL3272112, “Cycloalkanones. 8. Hypocholesterolemic activity of long-chain ketones related to pentadecanone” (J Med Chem, 1976).

What was measured:
Rattus norvegicus [1] = species: Rattus norvegicus; test: Disruption of rat liver cell membrane assessed as unlysed cells at 10 mg per gram of tissue measured at 1 hr (reference value: 90 +/- 4%); format: functional
Summary of the method: (§1)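 Rat liver 10% homogenate in 0.25 M sucrose + 0.001 M EDTA, pH 7.2, incubated at 37°C with Hanke's buffer pH 7.2 and drug suspended in 1% CMC (dose as mg drug per g wet liver); turbidity read as absorbance at 660 nm over 0–4 hr, falling absorbance taken as lysis; expressed as % unlysed cells; vehicle 1% CMC control.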

Rattus norvegicus [2] = test: Toxicity in Sprague-Dawley rat assessed as increase in body weight at 1 mg/kg/day administered for 16 days measured on day 16 post last dose (reference value: 195 +/- 16%); format: organism-based; details: in vivo, 384 h
Rattus norvegicus [3] = test: Toxicity in Sprague-Dawley rat assessed as food intake at 5 mg/kg/day measured after 1 week (reference value: 20.9 +/- 4.9 g/day); format: organism-based; details: in vivo, 168 h
Rattus norvegicus [4] = test: Toxicity in Sprague-Dawley rat assessed as atrophy of epididymis at 10 mg/kg/day administered for 16 days measured on day 16 post last dose; format: organism-based; details: in vivo, 384 h
Rattus norvegicus [5] = species: Rattus norvegicus; test: Disruption of rat liver cell membrane assessed as unlysed cells at 5 mg per gram of tissue measured at 30 mins (reference value: 93 +/- 7%); format: functional; summary of the method: as §1
Rattus norvegicus [6] = test: Toxicity in Sprague-Dawley rat assessed as increase in liver weight at 10 mg/kg/day administered for 16 days measured on day 16 post last dose relative to total body weight (reference value: 4.35 +/- 0.39%); format: organism-based; details: in vivo, 384 h
Rattus norvegicus [7] = test: Hypocholesterolemic activity in Sprague-Dawley rat assessed as serum cholesterol level at 1 mg/kg/day, po administered via intubation measured on day 10 by Liebermann-Burchard method relative to control; format: functional
Summary of the method: (§2)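 Male Sprague-Dawley rats given compound homogenized in 1% CMC once daily at 11:00 a.m. by oral intubation needle (0.2 cc), doses calculated on weekly body weights; tail-vein blood drawn 24 h after last dose; nonhemolyzed serum (30 μ) assayed by modified Liebermann-Burchard method; N = 8; % of control, mean ± SD; Student's t test.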

Rattus norvegicus [8] = test: Hypocholesterolemic activity in Sprague-Dawley rat assessed as serum cholesterol level at 5 mg/kg/day, po administered via intubation measured on day 16 by Liebermann-Burchard method relative to control; format: functional; summary of the method: as §2
Rattus norvegicus [9] = test: Hypocholesterolemic activity in Sprague-Dawley rat assessed as serum cholesterol level at 50 mg/kg/day, po administered via intubation measured on day 10 by Liebermann-Burchard method relative to control; format: functional; summary of the method: as §2
Rattus norvegicus [10] = test: Hypocholesterolemic activity in Sprague-Dawley rat assessed as serum cholesterol level at 10 mg/kg/day, po administered via intubation measured on day 10 by Liebermann-Burchard method relative to control; format: functional; summary of the method: as §2
Rattus norvegicus [11] = test: Effect on serum triglyceride level in Sprague-Dawley rat at 10 mg/kg/day measured on day 16 (reference value: 100 +/- 21%); format: functional
Rattus norvegicus [12] = test: Toxicity in Sprague-Dawley rat assessed as increase in epididymis and vas deferens weight at 10 mg/kg/day administered for 16 days measured on day 16 post last dose relative to total body weight (reference value: 0.22 +/- 0.04%); format: organism-based; details: in vivo, 384 h
Rattus norvegicus [13] = test: Toxicity in Sprague-Dawley rat assessed as effect on DNA level in liver at 10 mg/kg/day measured after 16 days (reference value: 100 +/- 2%); format: organism-based; details: in vivo, 384 h
Rattus norvegicus [14] = species: Rattus norvegicus; test: Disruption of rat liver cell membrane assessed as unlysed cells at 25 mg per gram of tissue measured at 15 mins (reference value: 91 +/- 6%); format: functional; summary of the method: as §1
Rattus norvegicus [15] = test: Toxicity in Sprague-Dawley rat assessed as food intake at 20 mg/kg/day measured after 1 week (reference value: 20.9 +/- 4.9 g/day); format: organism-based; details: in vivo, 168 h
Rattus norvegicus [16] = test: Toxicity in Sprague-Dawley rat assessed as atrophy of vas deferens at 10 mg/kg/day administered for 16 days measured on day 16 post last dose; format: organism-based; details: in vivo, 384 h
Rattus norvegicus [17] = species: Rattus norvegicus; test: Disruption of rat liver cell membrane assessed as unlysed cells at 25 mg per gram of tissue measured at 4 hrs (reference value: 17 +/- 4%); format: functional; summary of the method: as §1
Rattus norvegicus [18] = species: Rattus norvegicus; test: Disruption of rat liver cell membrane assessed as unlysed cells at 10 mg per gram of tissue measured at 4 hrs (reference value: 17 +/- 4%); format: functional; summary of the method: as §1
Rattus norvegicus [19] = species: Rattus norvegicus; test: Disruption of rat liver cell membrane assessed as unlysed cells at 10 mg per gram of tissue measured at 2 hrs (reference value: 77 +/- 8%); format: functional; summary of the method: as §1
Rattus norvegicus [20] = test: Toxicity in Sprague-Dawley rat assessed as estrogenic activity at 10 mg/kg/day; format: organism-based; details: in vivo
Summary of the method: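 Weaned rats ovariectomized, left 3 days, then given 10 mg/kg/day test compound (or 10 μg/kg/day 17-ethinylestradiol as reference) for 3 days; killed, uterus removed, trimmed and weighed; expressed as % uterine weight of 1% CMC control, mean ± SD; Student's t test.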

Rattus norvegicus [21] = test: Toxicity in Sprague-Dawley rat assessed as change in kidney weight at 10 mg/kg/day administered for 16 days measured on day 16 post last dose relative to total body weight (reference value: 0.91 +/- 0.10%); format: organism-based; details: in vivo, 384 h
Rattus norvegicus [22] = test: Hypocholesterolemic activity in Sprague-Dawley rat assessed as serum cholesterol level at 20 mg/kg/day, po administered via intubation measured on day 4 by Liebermann-Burchard method relative to control; format: functional; summary of the method: as §2
Rattus norvegicus [23] = species: Rattus norvegicus; test: Disruption of rat liver lysosomal membrane assessed as free acid phosphatase activity at 25 mg per gram of tissue measured after 1 hr (reference value: 100 +/- 16%); format: functional, tissue-based
Summary of the method: (§3)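 10% rat liver homogenate incubated with Hanke's buffer pH 7.2 and drug suspension in 1% CMC in a shaker at 37°C; aliquot removed after 1 hr and percent free (unbound) acid phosphatase activity determined as an index of lysosomal membrane rupture.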

Rattus norvegicus [24] = test: Toxicity in Sprague-Dawley rat assessed as increase in body weight at 20 mg/kg/day administered for 16 days measured on day 16 post last dose (reference value: 195 +/- 16%); format: organism-based; details: in vivo, 384 h
Rattus norvegicus [25] = species: Rattus norvegicus; test: Disruption of rat liver lysosomal membrane assessed as free acid phosphatase activity at 5 mg per gram of tissue measured after 1 hr (reference value: 100 +/- 16%); format: functional, tissue-based; summary of the method: as §3
Rattus norvegicus [26] = test: Effect on serum triglyceride level in Sprague-Dawley rat at 20 mg/kg/day measured on day 14 (reference value: 100 +/- 21%); format: functional
Rattus norvegicus [27] = test: Hypocholesterolemic activity in Sprague-Dawley rat assessed as serum cholesterol level at 20 mg/kg/day, po administered via intubation measured on day 10 by Liebermann-Burchard method relative to control; format: functional; summary of the method: as §2
Rattus norvegicus [28] = test: Toxicity in Sprague-Dawley rat assessed as food intake at 5 mg/kg/day measured after 2 weeks (reference value: 24.8 +/- 1.1 g/day); format: organism-based; details: in vivo, 336 h
Rattus norvegicus [29] = test: Toxicity in Sprague-Dawley rat assessed as increase in body weight at 50 mg/kg/day administered for 16 days measured on day 16 post last dose (reference value: 195 +/- 16%); format: organism-based; details: in vivo, 384 h
Rattus norvegicus [30] = species: Rattus norvegicus; test: Disruption of rat liver cell membrane assessed as unlysed cells at 25 mg per gram of tissue measured at 30 mins (reference value: 93 +/- 7%); format: functional; summary of the method: as §1
Rattus norvegicus [31] = test: Toxicity in Sprague-Dawley rat assessed as atrophy of vesicular gland at 10 mg/kg/day administered for 16 days measured on day 16 post last dose; format: organism-based; details: in vivo, 384 h
Rattus norvegicus [32] = test: Toxicity in Sprague-Dawley rat assessed as food intake at 50 mg/kg/day measured after 2 weeks (reference value: 24.8 +/- 1.1 g/day); format: organism-based; details: in vivo, 336 h

## CCCCCCCCCCCCCCC(C)=O
Rattus norvegicus [1]
  Activity: 92%
Rattus norvegicus [2]
  Activity: 229%
Rattus norvegicus [3]
  Activity: 21.8 g/day
Rattus norvegicus [4]
  Activity: Non-toxic
Rattus norvegicus [5]
  Activity: 93%
Rattus norvegicus [6]
  Activity: 4.39%
Rattus norvegicus [7]
  Activity: 80%
Rattus norvegicus [8]
  Activity: 67%
Rattus norvegicus [9]
  Activity: 74%
Rattus norvegicus [10]
  Activity: 72%
Rattus norvegicus [11]
  Activity: 120%
Rattus norvegicus [12]
  Activity: 0.24%
Rattus norvegicus [13]
  Activity: 114%
Rattus norvegicus [14]
  Activity: 97%
Rattus norvegicus [15]
  Activity: 21.4 g/day
Rattus norvegicus [16]
  Activity: Non-toxic
Rattus norvegicus [17]
  Activity: 18%
Rattus norvegicus [18]
  Activity: 19%
Rattus norvegicus [19]
  Activity: 77%
Rattus norvegicus [20]
  Activity: Non-toxic
Rattus norvegicus [21]
  Activity: 0.86%
Rattus norvegicus [22]
  Activity: 74%
Rattus norvegicus [23]
  Activity: 116%
Rattus norvegicus [24]
  Activity: 225%
Rattus norvegicus [25]
  Activity: 85%
Rattus norvegicus [26]
  Activity: 101%
Rattus norvegicus [27]
  Activity: 76%
Rattus norvegicus [28]
  Activity: 26.3 g/day
Rattus norvegicus [29]
  Activity: 226%
Rattus norvegicus [30]
  Activity: 96%
Rattus norvegicus [31]
  Activity: Non-toxic
Rattus norvegicus [32]
  Activity: 25.6 g/day
